The list is not random: actives were taken first. Their share in the collection is about 4.1%.
MEKK3 PB1 HTS = modulators (inhibitors or enhancers) of MEK5 binding to human MEKK3 PB1 domain; Q99759; bead-based flow cytometry, Alexa488-MEK5 binding to MEKK3; actives lie on both sides; 0 = blocked by unlabeled MEK5, 100 = vehicle; binding response (% of control), % at 10 µM; 1.4% of 290,000 active;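 active means binding response more than 3 SD above or below the average of its plate-row segment, actives on both sides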;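 further: Alexa488 bead fluorescence after subtracting the streptavidin-only scavenger bead signal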
Target sequence (Q99759 whole entry, looked up, the tested form may be a part): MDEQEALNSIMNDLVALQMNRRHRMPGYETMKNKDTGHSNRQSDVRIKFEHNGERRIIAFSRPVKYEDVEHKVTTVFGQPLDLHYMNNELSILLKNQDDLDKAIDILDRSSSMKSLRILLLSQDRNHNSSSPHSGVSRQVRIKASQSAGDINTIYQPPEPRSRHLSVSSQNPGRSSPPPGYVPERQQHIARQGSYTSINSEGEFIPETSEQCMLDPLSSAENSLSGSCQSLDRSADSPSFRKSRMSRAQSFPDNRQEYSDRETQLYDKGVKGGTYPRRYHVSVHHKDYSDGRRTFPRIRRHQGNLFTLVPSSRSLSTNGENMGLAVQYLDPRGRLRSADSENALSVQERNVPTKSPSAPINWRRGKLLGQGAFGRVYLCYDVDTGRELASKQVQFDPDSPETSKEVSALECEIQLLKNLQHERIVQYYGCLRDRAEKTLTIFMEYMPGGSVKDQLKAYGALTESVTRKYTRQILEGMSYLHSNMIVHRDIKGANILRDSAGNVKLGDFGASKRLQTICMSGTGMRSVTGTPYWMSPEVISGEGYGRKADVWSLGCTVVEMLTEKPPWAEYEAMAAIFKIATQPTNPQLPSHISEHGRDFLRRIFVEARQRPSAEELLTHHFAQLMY
FID counter = displaces DNA intercalator in HCV helicase counter-screen; inhibition, % at 7.9 µM; DNA fluorescent intercalator displacement, fluorescence; 0.17% of 290,000 active; in the data active means inhibition above about 37%;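 further: higher means more ethidium bromide displaced from hairpin DNA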
NS3 helicase inh = inhibitors of Hepatitis C virus NS3 helicase. 0.56% of 290,000 active. inhibition, % at 10.9 µM. NS3 helicase DNA unwinding, Cy5 molecular beacon fluorescence. AID 1800;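 active means inhibition above the mean of all tested compounds plus 3 SD, set per campaign, cut at about 35% in these data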
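test system = hepatitis C virus NS3 helicase domain fragment enzyme | reagent = annealed dual-labelled DNA beacon duplex, ATP-started | times = 1 h at 25 °C | detection = Cy5 fluorescence, 0 and 60 min reads | read-out basis = percent inhibition from t60/t0 fluorescence ratio | control set = DMSO and thioflavine S | replication = one well per compound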
T cruzi repl = T. cruzi replication inhibition; inhibition, % (no concentration beside the values); T. cruzi beta-gal in NIH3T3, luminescence, 90 h; AID 1885; 1.4% of 300,000 active;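 active means mean inhibition across valid replicates above about 55%, limit read from the data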;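 further: signal also drops with host cell toxicity which is not excluded here; higher percent means less beta-gal luminescence so fewer parasites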
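System – NIH/3T3 host cells with β-galactosidase reporter T. cruzi · Doses – single 50 nL compound addition per well in DMSO · Reagent – 5000 T. cruzi trypomastigotes/well · Medium – Low-serum DMEM with 2% FBS · Timing – ≥90 h infection period, 3 h prior cell attachment · Evaluation – parasite load inhibition, % · Technique – GalScreen luminescence, 60 min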
MEKK2 mut-MEK5 = signal of MEK5 binding to mutant human MEKK2 PB1 domain; 0.35% of 290,000 active; bead flow cytometry, Alexa488-MEK5 binding to MEKK2 mutant; percent response, % at 10 µM; in the data active means percent response above about 24%, passing the limit was not always enough
MEKK2 WT-MEK5 = raises or lowers MEK5 binding to wildtype human MEKK2 PB1 domain | bead flow cytometry, Alexa488-MEK5 binding to MEKK2 WT; actives lie on both sides | binding response (% of control), % at 10 µM | AID 1531 | 1.1% of 290,000 active | Q9Y2U5; in the data active means binding response below about 67% or above about 130%
MEKK2wt confirm = raises or lowers MEK5 binding to wildtype human MEKK2, retest. binding response (% of control), % at 10 µM. 2.4% of 5,900 active. AID 1892. bead flow cytometry, Alexa488-MEK5 binding to MEKK2 WT; actives lie on both sides. shares compounds with MEKK3 PB1 HTS; in the data active means binding response below about 16% or above about 210%; inactive means in between
MEKK2mut-MEK5 = signal of MEK5 binding to mutant human MEKK2, retest. AID 1893. percent response, % at 10 µM. bead flow cytometry, Alexa488-MEK5 binding to MEKK2 mutant. shares compounds with MEKK3 PB1 HTS. 2% of 5,900 active; in the data active means percent response mostly above about 71%, no sharp cut-off; inactive means mostly below about 38%;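 further: higher means compound restores mutant binding toward wildtype level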
MEKK3 confirm = MEKK3-MEK5 PB1 inhibition, single concentration confirmation; shares compounds with MEKK3 PB1 HTS; bead flow cytometry, Alexa488-MEK5 binding to MEKK3; stronger effect = lower value; 1.8% of 5,900 active; binding response (% of control), % at 10 µM;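 active means binding response below 72% of control, or above a set upper limit, though filed actives all read lower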
A number is an active result; – = inactive; · = no result shown; [ ] = dose if it differs, or a comment.

SMILES	MEKK3 PB1 HTS	FID counter	NS3 helicase inh	T cruzi repl	MEKK2 mut-MEK5	MEKK2 WT-MEK5	MEKK2wt confirm	MEKK2mut-MEK5	MEKK3 confirm
Cc1cc(C)nc(NCc2ccc(Cl)cc2)n1	–	–	–	–	–	–	·	·	·
CCN/C=C(\C#N)S(=O)(=O)c1ccc(Br)cc1	–	–	–	–	–	–	·	·	·
COc1ccc(NS(=O)(=O)c2ccc(NC(=S)NC(=O)c3cccc(F)c3)cc2)nn1	75[inhibitor]	–	–	–	–	–	–	–	–
COc1cc2oc(-c3ccc(O)cc3)cc(=O)c2c(OC)c1O	37[inhibitor]	–	–	–	–	35[inhibitor]	–	–	–
CCN1CCN(c2cc(C)c3cc(NC(=S)N4CCOCC4)ccc3n2)CC1	–	–	–	–	–	–	·	·	·
COc1ccc(C(O)(C(=O)NNc2ccc(C)cc2)c2cccs2)cc1 (stereo not drawn)	122.0	–	–	–	–	–	–	–	–
CCC(C)(C(=O)NC1CCCCC1)N(C(=O)C1CCC(=O)N1)c1ccc(C)cc1 (stereo not drawn)	–	–	–	·	–	–	·	·	·
Cc1ccc(Nc2ccc(S(=O)(=O)N3CCOCC3)cc2[N+](=O)[O-])cc1C	–	–	–	–	–	–	·	·	·
Cn1c(/C=N/Nc2nc3ccccc3[nH]2)nc2ccccc21	–	–	–	–	–	–	·	·	·
COc1cc2c(cc1NC(=O)Nc1cccc(C)c1)oc1ccccc12	–	–	–	–	30	150	6.0[inhibitor]	–	–
Cc1nn(C)c(C(=O)Sc2cccc(Cl)c2)c1[N+](=O)[O-]	133.0	–	–	–	–	–	–	–	–
COc1ccc(-c2noc(CCC(=O)NCC3CCN(Cc4cccc(C)c4)CC3)n2)cc1	–	–	–	–	39.0	143.0	–	–	–
CCCn1nc(C(=O)OCC(=O)c2ccc3c(c2)NC(=O)CO3)c2ccccc2c1=O	132	–	–	–	–	–	–	–	–
O=C(O)CCN1C(=O)C2C3CC(C2C1=O)C1C(c2ccccc2)c2sc(=O)n(-c4ccccc4)c2SC31 (stereo not drawn)	129.0	–	–	–	–	–	–	–	–
CC1CC1C(=O)Nc1nc(-c2cccs2)c(-c2cccs2)s1 (stereo not drawn)	–	–	–	–	–	–	·	·	·
CCN(CC)C(=O)CSc1nc2cc3c(cc2c(=O)n1CCCCCC(=O)NCc1ccc(OC)cc1)OCO3	–	–	–	–	–	–	·	·	·
CCCC(=O)Nc1nc(C)c(-c2csc(Nc3ccc(Cl)cc3)n2)s1	–	–	–	–	–	–	·	·	·
O=[N+]([O-])c1cccc(N/N=C/c2cc([N+](=O)[O-])ccc2O)c1	139	–	–	–	–	–	–	–	–
Cc1ccc(CN2C3CCCC2CC(NC(=O)c2ccc(C)cc2)C3)cc1 (stereo not drawn)	144	–	–	–	52	200	–	–	–
C=Cn1cc[n+](CC(=O)C(C)(C)C)c1	137	–	–	–	–	–	–	–	–
O=C(NCc1ccc(F)cc1)C(c1ccco1)N(C(=O)c1csnn1)C1CC1 (stereo not drawn)	–	–	–	–	–	–	·	·	·
COc1ccc(NC(=O)NCC(C)CSc2ccc(C)cc2)c(OC)c1 (stereo not drawn)	–	–	–	–	–	–	·	·	·
COCCNC(=S)NC1CC2CCCC(C1)N2Cc1cccs1 (stereo not drawn)	82[inhibitor]	–	–	–	–	–	–	–	–
O=C(CCNC(=O)OCc1ccccc1)NC1CCCCC1	135	–	–	–	–	–	–	–	–
O=C1NC2(CCCCO2)CO1 (stereo not drawn)	–	–	–	–	–	–	·	·	·
SMILES	MEKK3 PB1 HTS	FID counter	NS3 helicase inh	T cruzi repl	MEKK2 mut-MEK5	MEKK2 WT-MEK5	MEKK2wt confirm	MEKK2mut-MEK5	MEKK3 confirm
Cc1n[nH]c(=S)n1-c1cccc(Cl)c1	74[inhibitor]	–	–	–	–	–	–	–	–
CCOC(=O)C1=C(O)C(=O)N(C2CCCCC2)C1	–	–	–	–	–	–	·	·	·
CC(C)(C)NC(=O)C(c1ccncc1)N(C(=O)c1csnn1)c1cccc2ccccc12 (stereo not drawn)	143	–	–	–	–	–	–	–	–
Cc1ccccc1N1C(=O)c2cccc3cccc(c23)C1=O	–	–	–	–	26.0	–	–	–	–
O=C(CSc1nnc2ccc(-c3ccc(F)cc3)nn12)N1CCCC1	–	–	–	–	–	–	·	·	·
COc1ccc(C)cc1Nc1n[n+](-c2ccccc2)c(-c2ccc(N(C)C)cc2)s1	–	–	–	–	46.0	142.0	–	–	–
CC1(C)CC(=O)C(C=NCCN2CCN(C(=S)Nc3ccccc3)CC2)=C(O)C1	3.0[inhibitor]	–	–	–	–	3.0[inhibitor]	–	–	–
CCn1cc(/C=C(\NC(=O)c2ccccc2Cl)C(=O)NCCN2CCOCC2)c2ccccc21	–	–	–	–	–	–	·	·	·
CCOc1cc(/C=N/O)cc(Br)c1OCC	124	–	–	–	–	–	–	–	–
Cc1cccc2[nH]c(SCC(=O)N3CCOCC3)nc12	–	–	–	–	–	–	·	·	·
N=C(N)SCc1nc2ccccc2c(=O)n1-c1ccccc1Cl	135	–	–	–	–	–	–	–	–
CC1C(=O)N2CCCc3cc(S(=O)(=O)N4CCC(C(N)=O)CC4)cc1c32 (stereo not drawn)	–	–	–	–	–	–	·	·	·
Cc1c(C(=O)Nc2ccc(Cl)cc2)c2ccccn2c1C(=O)c1ccccc1	126	–	–	–	–	–	–	–	–
C/C(=N\NC(=O)Cc1ccccc1)c1ccc(Br)s1	–	–	–	–	–	–	·	·	·
CC(CCc1ccccc1)NCc1cccc2ccccc12 (stereo not drawn)	–	–	–	–	–	135.0	–	–	–
CCC1(c2ccc(F)cc2)NC(=O)N(CC(=O)Nc2cccnc2Cl)C1=O (stereo not drawn)	·	·	·	–	·	·	·	·	·
COc1ccc(CCC(=O)Nc2ccc(C)c([N+](=O)[O-])c2)cc1	161.0	–	–	–	–	–	–	–	–
O=S(=O)(c1ccc(Cl)cc1)N1CCc2ccccc21	–	–	–	–	46.0	–	–	–	–
COC(=O)c1c(NC(=O)c2nc3ccccc3s2)sc2c1CC(C)(C)NC2(C)C	–	–	–	–	69	210	–	–	–

From PubChem
